# Screens: PubChem, Broad Institute
# Statin myotox sup: suppressors of statin myotoxicity in C2C12 myotubes, primary screen, cell-based, single point, plate reader; C2C12 myotubes + simvastatin, ATP luminescence, 48 h; scaled: DMSO 0, geranylgeraniol control 100; rescue of ATP level, % at 7.49 µM; 330,000 tested, 0.78% active; AID 602340, 2012;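 active = mean ATP rescue above about 67%, or every replicate alone reaching that limit, limit read from the data, passing the limit was not always enough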;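 note: myotubes were challenged with 10 µM simvastatin during compound exposure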
# CDK5 inh: inhibitors of human CDK5/p35 kinase, primary screen, biochemical, single concentration; inhibition, % at 10 µM; 330,000 tested, 0.01% active; Recombinant CDK5/p35, ADP-Glo luminescence, 60 min; Cyclin-dependent kinase 5 (Homo sapiens) + Cyclin-dependent kinase 5 activator 1 (Homo …; AID 488839, 2010;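 active = highest replicate inhibition of at least 50% and at least 75% of replicates reaching 50%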;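 note: plate controls were DMSO neutral control for no effect and GW8510 at 10 µM for full effect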
# CAL PDZ FP-1: CAL PDZ peptide-binding inhibitors, primary screen, biochemical, fluorescence polarization, Cer-tagged CAL PDZ, HTS; Golgi-associated PDZ and coiled-coil motif-containing protein (Homo sapiens), Q9HD26; purified CAL PDZ, TMR-peptide fluorescence polarization, 1 h; inhibition, % at 20 µM; 330,000 tested, 0.02% active; AID 504414, 2011;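 active = highest replicate inhibition of at least 40%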;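 note: plate controls were DMSO neutral control wells for no effect and unlabeled competitor peptide control wells for full effect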
#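 Test system: tagged CAL PDZ domain / Buffer or medium: sodium phosphate/NaCl buffer pH 7.4 with TCEP, IgG, Thesit / Reagent: TMR-labelled reporter peptide T*-PRC34 bound in PDZ groove / Compound dosing: single point, 20 µM / Schedule: 1 h incubation at room temperature before polarization reading / Technique: fluorescence polarization (mP) / Benchmarks: unlabelled peptide, DMSO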
# S100A4 inh HTS: inhibitors of S100A4-myosin IIA peptide binding, primary screen, biochemical, fluorescence polarization, TAMRA-MyoIIA peptide. AID 652163, 2013. Protein S100-A4 (Homo sapiens), P26447. 360,000 tested, 0.14% active. inhibition, % at 10.7 µM;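 active = mean inhibition of at least 70% across replicates, with every replicate also reaching that level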
# Target sequence (P26447 whole entry, looked up): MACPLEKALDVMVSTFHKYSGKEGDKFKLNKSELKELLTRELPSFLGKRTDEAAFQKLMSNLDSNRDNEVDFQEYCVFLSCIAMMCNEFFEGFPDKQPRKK
#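 Assay system: human S100A4 monomer with TAMRA-labelled myosin IIA peptide / Buffer or medium: Calcium-containing HEPES buffer, pH 7.2 / Reagent: TAMRA-labelled myosin IIA heavy-chain peptide probe, 5 nM / Compound: one dose per compound / Timing: polarization read 5 min after assay mix addition, stable 5–60 min / Benchmarks: neutral control DMSO, positive control TFP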
# dFosB activator: activators of delta FosB homodimer, primary screen, biochemical, fluorescence polarization, TAMRA-CDK5 oligo, single point. activation, % at 25 µM. Protein FosB (Mus musculus), P13346. 340,000 tested, 0.99% active. purified delta FosB; percent of positive-control signal above neutral wells;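 active = mean activation above about 17%, with every replicate also reaching it, limit read from the data, passing the limit was not always enough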
# Target sequence (P13346 whole entry, looked up): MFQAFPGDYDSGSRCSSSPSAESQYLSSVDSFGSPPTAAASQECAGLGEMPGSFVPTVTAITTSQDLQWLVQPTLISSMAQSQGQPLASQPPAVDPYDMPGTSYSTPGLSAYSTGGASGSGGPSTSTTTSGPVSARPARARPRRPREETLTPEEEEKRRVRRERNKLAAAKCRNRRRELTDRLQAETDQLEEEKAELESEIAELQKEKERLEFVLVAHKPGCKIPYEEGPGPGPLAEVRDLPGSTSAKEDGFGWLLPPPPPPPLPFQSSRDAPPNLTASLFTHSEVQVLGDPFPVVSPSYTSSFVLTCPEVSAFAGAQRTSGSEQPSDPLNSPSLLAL
# CAL PDZ FP-2: untagged CAL PDZ binding inhibitors, primary screen, biochemical, fluorescence polarization, HTS; 300,000 tested, 0.92% active; AID 602252, 2012; purified CAL PDZ, TMR-peptide fluorescence polarization, 1 h; Golgi-associated PDZ and coiled-coil motif-containing protein (Homo sapiens), Q9HD26; inhibition, % at 24.9 µM;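 active = mean inhibition of at least 30% with at least half of replicates also reaching 30%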;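 note: 0% = DMSO neutral control and 100% = excess unlabeled competitor peptide PRC23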
# * = called active by the depositor; . = not tested or not shown; + = active, no number; ! = repeats disagree. This is a sample that favours compounds with a hit; in the whole collection about 2% have one here.
SMILES,Statin myotox sup,CDK5 inh,CAL PDZ FP-1,S100A4 inh HTS,dFosB activator,CAL PDZ FP-2
N#CCc1c(C#N)c(N)nc(N2CCN(C=O)CC2)c1C#N,.,2,0,-8,5,4
COc1ccc(C2CC(=O)c3c(C)nc(N4CCN(c5ccccc5)CC4)nc3C2)cc1 (stereo unspecified),13,1,-1,.,-1,38*
Cc1ccc(-c2nnn(CC(=O)N(c3ccc(F)cc3)C(C(=O)NC(C)(C)C)c3ccco3)n2)o1 (stereo unspecified),83*,-1,0,.,6,.
COc1ccc(-c2ccccc2[C@@H]2[C@@H](C#N)N(C(=O)NC3CCCCC3)[C@H]2CO)cc1,.,.,.,10,.,.
CC1CCCC(C)N1/N=C/c1ccc(Cl)cc1 (stereo unspecified),-2,-1,-3,.,7,4
CN(C)/C=C/c1[nH]c(=O)[nH]c(=O)c1[N+](=O)[O-],1,-2,0,-1,6,77*
CSc1cc(-c2ccc(Cl)cc2)c(C(=O)N2CCCC2)s1,126*,-1,-2,.,-11,-2
C[C@H](CO)N1C[C@H](C)[C@H](CN(C)Cc2ccc(C(=O)Nc3ccccc3N)cc2)Oc2ccc(NC(=O)Nc3cccc4ccccc34)cc2CC1=O,240*,.,.,3,.,.
COc1cccc2c1C(=O)c1c(O)c3c(c(O)c1C2=O)C[C@](O)(C(C)=O)C[C@H]3O[C@@H]1C[C@@H](N)[C@@H](O)[C@@H](C)O1,-151,1,14,+,-351,10
CCc1ccc(-c2cc(C)no2)cc1S(=O)(=O)Nc1cccc(CN2CCCC2)c1,-4,0,-4,1,-11,-3
COc1cccc(-c2nnc(SCC(=O)N3CCCc4ccccc43)o2)c1,98*,1,-2,.,-14,2
O=C(N/N=C/c1ccc(OC(=O)c2cccc(Br)c2)cc1)c1cccnc1,-44,-2,-2,1,27*,0
O=C1CN(C(=O)COC(=O)c2cccs2)c2ccccc2N1,18,0,1,-4,0,-3
CN(C(=O)CCl)C1CCCc2ccccc21 (stereo unspecified),.,3,-1,0,-6,.
CN(Cc1nc2ccccc2c(=O)[nH]1)C(=O)c1cccc(NC(=O)c2cccs2)c1,-3,2,-1,0,-6,66*
COc1ccc(-c2cc3c(=O)n(CC(=O)NCc4ccc(C)cc4)ncn3n2)cc1,-1,0,1,-2,7,12
CCN1CCN(C(CNS(=O)(=O)c2ccc(OC)c(C)c2)c2cccnc2)CC1 (stereo unspecified),.,2,-2,2,1,-2
COC(=O)C1=C(C)NC(C)=C(C(=O)OC)C1C1CC=CCC1 (stereo unspecified),123*,-1,0,.,-1,-3
O=C(c1cccc(C(=O)N2CCN(Cc3ccccc3)CC2)c1)N1CCN(Cc2ccccc2)CC1,23,0,-1,.,-12,-2
O=[N+]([O-])c1cccnc1NCCNc1ncc(C(F)(F)F)cc1Cl,136*,-1,-1,.,-5,0
CCCN(C)C[C@@H]1Oc2cc(C#Cc3ccc(F)cc3)ccc2S(=O)(=O)N([C@@H](C)CO)C[C@H]1C,-8,.,.,-18,.,.
COc1nc(Nc2ccc([N+](=O)[O-])cc2)nc(NC2CCCCC2)n1,7,0,-3,-3,29*,0
O=[N+]([O-])c1ccc(Sc2nccn2Cc2ccccc2)cc1,-7,1,0,.,-12,30*
CCOC(=O)CCc1c(C)c2ccc(OCc3ccc([N+](=O)[O-])cc3)cc2oc1=O,.,0,-1,.,-3,-1
c1cc(-c2nnc(-c3ccncc3)o2)ccn1,.,-3,.,.,-8,49*
SMILES,Statin myotox sup,CDK5 inh,CAL PDZ FP-1,S100A4 inh HTS,dFosB activator,CAL PDZ FP-2
Clc1ccccc1CN(Cc1ccco1)Cc1nnnn1C1CCCC1,-2,0,-2,.,-6,-1
C[C@@H]1CN([C@@H](C)CO)C(=O)Cc2cc(NC(=O)Nc3cccc4ccccc34)ccc2O[C@@H]1CN(C)Cc1ccc(C(=O)Nc2ccccc2N)cc1,.,.,.,0,.,.
CC(=O)Nc1cccc(C(=O)NC2CCCc3c2cnn3-c2ccccc2F)c1 (stereo unspecified),-1,0,-1,199*,7,-3
O=C(Oc1ccc(C(=S)N2CCOCC2)cc1Cl)c1ccccc1F,-1,1,0,-1,-4,1
CC(C)c1nnc(NC(=O)C2CCCN2C(=O)Nc2ccccc2[N+](=O)[O-])s1 (stereo unspecified),4,-7,0,1,-6,12
CC(=O)n1nc(-c2ccncc2)nc1SCC(=O)Nc1cccc(Cl)c1,55,2,-2,4,-9,45*
COc1ccc(Cn2c(C)c(C)c(C#N)c2NC(=O)Nc2ccc(Cl)cc2)cc1,5,-1,0,.,9,2
O=C(c1ccccn1)N1C[C@@H]2[C@H](c3ccccc31)[C@@H](CO)N2C(=O)Nc1ccccc1Cl,-17,.,.,-3,.,.
O=C(CSc1nccc(-c2cccs2)n1)Nc1ccc(Cl)cc1,8,-2,-3,-5,-8,.
CCN(CC)CCNc1ncnc2c1sc1nc(N3CCCC3)c3c(c12)CC(C)(C)OC3,.,-2,0,-20,23*,-2
C[C@@H]1CN([C@@H](C)CO)C(=O)c2cc(NC(=O)Nc3ccc(C(F)(F)F)cc3)ccc2O[C@H]1CN(C)Cc1ccccc1,-32,.,.,2,.,.
COc1ccc(C(=O)NCC(=O)OCC(=O)N2CCC(C)CC2)cc1OC,.,-1,-1,-1,-11,1
CCOc1ccccc1C1c2[nH]c3ccccc3c2C[C@H]2C(=O)N(C3CCN(Cc4ccccc4)CC3)CC(=O)N12 (stereo partly specified),-8,0,1,2,63*,5
COc1ccccc1NC(=O)Nc1cnccn1,12,2,-4,-3,1,-3
CCOC(=O)C1=C(COC(=O)CNS(=O)(=O)c2ccc(C)cc2)NC(=O)NC1C (stereo unspecified),5,1,-2,-1,-7,0
C=CCOc1ccc(Oc2cc(C)nc(SC)n2)nn1,-8,1,.,.,-11,43*
CCCCOc1nc2ccccc2nc1C(C#N)C(=O)NC1CCCCC1 (stereo unspecified),108*,-2,0,.,-13,1
O=c1[nH]cnc2c1sc1nc3c(c(-c4ccc(Cl)cc4)c12)CCC3,.,-1,-15,.,-23,.
CN(C)CCCNc1c2ccccc2nc2ccccc12,18,2,.,-10,72*,-4
COc1cccc(-c2nn(-c3ccccc3)cc2C(=O)OCC(=O)Nc2ncc(Cl)cc2Cl)c1,4,1,-1,.,3,-3
CCOC(=O)C(CCc1ccccn1)c1ccccc1 (stereo unspecified),1,-1,0,-3,-6,0
